Measurements as given in ChEMBL document CHEMBL4007484, “Pharmacokinetic optimitzation of CCG-203971: Novel inhibitors of the Rho/MRTF/SRF transcriptional pathway as potential antifibrotic therapeutics for systemic scleroderma” (Bioorg Med Chem Lett, 2017).

What was measured:
Liver [1] = experiment: Half life in CD-1 mouse liver microsomes at 1 uM in presence of NADPH by LC-MS/MS analysis; format: ADME, microsome
Outline: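 Half-life measured by incubation in mouse liver microsomes.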

[2] = Inhibition of Rho/MRTF/SRF pathway (unknown origin) expressed in HEK293T cells assessed as reduction in Galpha12-stimulated MRTF-selective SRE.L promoter-driven luciferase activity after overnight incubation by luminescence assay; format: cell-based, Homo sapiens
Outline: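 Signal was stimulated with Gα12 and luciferase activity was read. IC50 in μM is the mean of n ≥ 3.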

Homo sapiens = species: Homo sapiens; experiment: Inhibition of Rho/MRTF/SRF pathway in human primary dermal fibroblasts assessed as inhibition of TGF-beta-stimulated ACTA2 gene expression by measuring ACTA2 mRNA level at 10 uM after 24 hrs by qRT-PCR method relative to control; set-up: scale not given: the % may be the effect or the level left
Outline: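 Primary human dermal fibroblasts stimulated with TGF-β and treated with compound at 10 μM for 24 h. ACTA2 mRNA was measured by qPCR and expressed as percent of control, mean of n=3.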

[3] = Thermodynamic aqueous solubility of the compound in water by nitrogen detection method; format: physicochemical; settings: buffer
Outline: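 Thermodynamic solubility in water, reported in μg/mL.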

Liver [4] = experiment: Drug metabolism in CD-1 mouse liver microsomes assessed as 5,5-difluoro-1-(3-(furan-2-yl)benzoyl)piperidine-3-carboxylic acid formation at 20 uM after 3 mins in presence of NADPH by LC-MS/MS analysis; format: ADME, microsome; settings: 0.05 h
[5] = AUC (0 to 7 hrs) in CD-1 mouse at 10 mg/kg, ip administered as single dose by LC-MS/MS analysis; format: ADME, organism-based; set-up: dose 10 mg/kg, time < 7 hr, route intraperitoneal; settings: in vivo
Outline: (§1)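 Mice dosed once, by intraperitoneal injection at 10 mg/kg or by oral gavage at 20 mg/kg. AUC is estimated from the plasma concentration curve over 0–7 h and is expressed as hr.ng/mL.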

[6] = Plasma concentration in CD-1 mouse at 10 mg/kg, ip or 20 mg/kg, po administered via gavage as single dose measured at 0.5 hrs post dose by LC-MS/MS analysis; format: ADME, organism-based
Outline: (§2)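 Plasma concentration in μM after a single dose in mice (IP 10 mg/kg or PO gavage 20 mg/kg), sampled at 0.5 h and at 7 h post-dose.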

Mus musculus [7] = experiment: Antifibrotic activity in C57BL/6 mouse bleomycin-induced dermal fibrosis model assessed as inhibition ofhydroxyproline content at 50 mg/kg, po qd for 2 weeks relative to control; format: functional; settings: C57BL/6, po, 336 h
Outline: (§3)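 Three groups of mice (n=8) dosed daily for 14 days. The groups were: intracutaneous PBS; intracutaneous bleomycin plus vehicle by oral gavage; intracutaneous bleomycin plus test compound at 50 mg/kg by oral gavage. Read-outs were dermal thickness and skin hydroxyproline content. Each is given as the reduction of the bleomycin-induced increase.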

Mus musculus [8] = experiment: Antifibrotic activity in C57BL/6 mouse bleomycin-induced dermal fibrosis model assessed as inhibition of dermal thickness at 50 mg/kg, po qd for 2 weeks by Masson's trichrome staining based microscopic method relative to control; format: functional; settings: C57BL/6, po, 336 h; outline: as §3
[9] = AUC (0 to 7 hrs) in CD-1 mouse at 20 mg/kg, po administered via gavage as single dose by LC-MS/MS analysis; format: ADME, organism-based; set-up: time < 7 hr, dose 20 mg/kg, route oral; settings: in vivo; outline: as §1
[10] = Plasma concentration in CD-1 mouse at 10 mg/kg, ip or 20 mg/kg, po administered via gavage as single dose measured at 7 hrs post dose by LC-MS/MS analysis; format: ADME, organism-based; outline: as §2
Liver [11] = experiment: Drug metabolism in CD-1 mouse liver microsomes assessed as oxidative metabolism at 20 uM after 3 mins in presence of NADPH by LC-MS/MS analysis; format: ADME, microsome; settings: 0.05 h
Liver [12] = experiment: Drug level in CD-1 mouse liver microsomes treated with CCG-222740 at 20 uM after 3 mins in presence of NADPH by LC-MS/MS analysis; format: ADME, microsome; settings: 0.05 h

SMILES	t1/2 (Liver [1]) [min]	IC50 [2] [nM]	other results
O=C(Nc1ccc(Cl)cc1)C1CN(C(=O)c2cccc(-c3ncccn3)c2)CC(F)(F)C1 (configuration not stated)	11.9	3000	Activity (Homo sapiens): 65%; Therm_solubility [3]: 75.4 µg/mL
O=C1CC(C(=O)Nc2ccc(Cl)cc2)CN(C(=O)c2cccc(-c3ccco3)c2)C1 (configuration not stated)		3900	
O=C(c1cccc(-c2ccco2)c1)N1CCCC(F)(C(=O)Nc2ccc(Cl)cc2)C1 (configuration not stated)	2.8	800	
O=C(c1cccc(-c2ccco2)c1)N1CCCC(COc2ccc(Cl)cc2)C1 (configuration not stated)	1.8	810	
O=C(Nc1ccc(Cl)cc1)C1CCCN(C(=O)c2cnc(-c3ccco3)s2)C1 (configuration not stated)		5800	
O=C(Nc1ccc(Cl)cc1)C1CN(C(=O)c2cccc(-c3ccco3)c2)CC(F)(F)C1 (configuration not stated)	4.9	600	Drug metabolism (Liver [4]): Metabolite_Detected; AUC(0-t) at 7 h [5]: 9200 ng·h/mL; Activity (Homo sapiens): 9.3%; Therm_solubility [3]: 2.3 µg/mL
O=C(Nc1ccc(Cl)cc1)C1CN(C(=O)c2cccc(-c3ccncc3)c2)CC(F)(F)C1 (configuration not stated)	7.8	550	concentration at 0.5 h [6]: 14.4 µM; inhibition in vivo at 50 mg/kg (Mus musculus [7]): 62%; inhibition in vivo at 50 mg/kg (Mus musculus [8]): 55%; AUC(0-t) at 7 h [5]: 15300 ng·h/mL; Activity (Homo sapiens): 31%; Therm_solubility [3]: 23.1 µg/mL; AUC(0-t) at 7 h [9]: 33700 ng·h/mL; concentration at 7 h [10]: 2.4 µM
CC1(C(=O)Nc2ccc(Cl)cc2)CCCN(C(=O)c2cccc(-c3ccco3)c2)C1 (configuration not stated)	0.84	550	
O=C(Nc1ccc(Cl)cc1)C1CCCN(C(=O)c2cc(-c3ccco3)ncn2)C1 (configuration not stated)		15300	
O=C(Nc1ccc(Cl)cc1)C1CCCN(C(=O)c2cccc(-n3cccn3)c2)C1 (configuration not stated)	1.7	2900	
O=C(Nc1ccc(Cl)cc1)C1CCCN(C(=O)c2cccc(-c3cn[nH]c3)c2)C1 (configuration not stated)	5.6	3000	Activity (Homo sapiens): 73%
O=C(Nc1ccc(Cl)cc1)C1CN(C(=O)c2cccc(-c3cn[nH]c3)c2)CC(F)(F)C1 (configuration not stated)	13	4500	
Cn1cncc1-c1cccc(C(=O)N2CC(C(=O)Nc3ccc(Cl)cc3)CC(F)(F)C2)c1 (configuration not stated)	16	370	Activity (Homo sapiens): 110%; Therm_solubility [3]: 14.9 µg/mL
COC(=O)NC1CC(C(=O)Nc2ccc(Cl)cc2)CN(C(=O)c2cccc(-c3ccco3)c2)C1 (configuration not stated)		5000	
O=C(Nc1ccc(Cl)cc1)C1CCCN(C(=O)c2csc(-c3ccco3)n2)C1 (configuration not stated)		6200	
CN(C(=O)C1CCCN(C(=O)c2cccc(-c3ccco3)c2)C1)c1ccc(Cl)cc1 (configuration not stated)		8600	
O=C(Nc1ccc(Cl)cc1)C1CCCN(C(=O)c2cncc(-c3ccco3)c2)C1 (configuration not stated)	< 3	2900	
O=C(Nc1ccc(Cl)cc1)C1CN(C(=O)c2cc(F)cc(-c3ccncc3)c2)CC(F)(F)C1 (configuration not stated)	6.9	530	concentration at 0.5 h [6]: 13.2 µM; AUC(0-t) at 7 h [5]: 26700 ng·h/mL; Activity (Homo sapiens): 14%; Therm_solubility [3]: 9.8 µg/mL; AUC(0-t) at 7 h [9]: 36400 ng·h/mL; concentration at 7 h [10]: 1.3 µM
O=C(Nc1ccc(Cl)cc1)C1CCCN(C(=O)c2cc(-c3ccco3)on2)C1 (configuration not stated)		6800	
O=C(Nc1ccc(Cl)cc1)C1CN(C(=O)c2cccc(-c3cccnc3)c2)CC(F)(F)C1 (configuration not stated)	< 3	900	

SMILES	t1/2 (Liver [1]) [min]	IC50 [2] [nM]	other results
O=C(Nc1ccc(Cl)cc1)C1CN(C(=O)c2cccc(-c3ncc[nH]3)c2)CC(F)(F)C1 (configuration not stated)		5500	
O=C(Nc1ccc(Cl)cc1)C1CCCN(C(=O)c2cccc(-c3ccco3)c2)C1 (configuration not stated)	1.6	640	AUC(0-t) at 7 h [5]: 1200 ng·h/mL; Activity (Homo sapiens): 37%; Therm_solubility [3]: 13.4 µg/mL; Drug metabolism (Liver [11]): Metabolite_Detected
COC(=O)N1CCN(C(=O)c2cccc(-c3ccco3)c2)CC1C(=O)Nc1ccc(Cl)cc1 (configuration not stated)		2700	
CN(C)C1CC(C(=O)Nc2ccc(Cl)cc2)CN(C(=O)c2cccc(-c3ccco3)c2)C1 (configuration not stated)	3.3	5800	
O=C(NC1CCCN(C(=O)c2cccc(-c3ccco3)c2)C1)c1ccc(Cl)cc1 (configuration not stated)		4900	
O=C(Nc1ccc(Cl)cc1)C1CN(C(=O)c2cc(-c3ccco3)ccn2)CC(F)(F)C1 (configuration not stated)	2.5	7100	
O=C(Nc1ccc(Cl)cc1)C1CN(C(=O)c2cccc(-n3cccn3)c2)CC(F)(F)C1 (configuration not stated)	4.8	680	Activity (Homo sapiens): 140%; Therm_solubility [3]: 23 µg/mL
CC(=O)NC1CC(C(=O)Nc2ccc(Cl)cc2)CN(C(=O)c2cccc(-c3ccco3)c2)C1 (configuration not stated)		5000	
O=C(Nc1ccc(Cl)cc1)C1CN(C(=O)c2cccc(-c3ccccn3)c2)CC(F)(F)C1 (configuration not stated)	9.5	1000	Activity (Homo sapiens): 37%; Therm_solubility [3]: 3.9 µg/mL
O=C(Nc1ccc(Cl)cc1)C1CCCN(C(=O)c2cc(-c3ccco3)[nH]n2)C1 (configuration not stated)		5300	
O=C(Nc1ccc(Cl)cc1)C1CN(C(=O)c2cncc(-c3ccco3)c2)CC(F)(F)C1 (configuration not stated)	3	3500	
O=C(Nc1ccc(Cl)cc1)C1CN(C(=O)c2cncc(-c3ccncc3)c2)CC(F)(F)C1 (configuration not stated)	7.7	1200	Activity (Homo sapiens): 190%; Therm_solubility [3]: 62 µg/mL
CC(=O)N1CCN(C(=O)c2cccc(-c3ccco3)c2)CC1C(=O)Nc1ccc(Cl)cc1 (configuration not stated)		21000	
O=C(O)C1CN(C(=O)c2cccc(-c3ccco3)c2)CC(F)(F)C1 (configuration not stated)			Drug metabolism (Liver [12]): Metabolite_Detected
O=C(Nc1ccc(Cl)cc1)C1CN(C(=O)c2cccc(-c3cncnc3)c2)CC(F)(F)C1 (configuration not stated)		3200	
O=C(Nc1ccc(Cl)cc1)C1CCCN(C(=O)c2cc(-c3ccco3)ccn2)C1 (configuration not stated)	< 3	1900	
O=C(Nc1ccc(Cl)cc1)C1CN(C(=O)c2cccc(-c3ccco3)c2)CCO1 (configuration not stated)		3100	
C=C1CC(C(=O)Nc2ccc(Cl)cc2)CN(C(=O)c2cccc(-c3ccco3)c2)C1 (configuration not stated)	1.4	98	Activity (Homo sapiens): 9.5%
O=C(Nc1ccc(Cl)cc1)C1CCCN(C(=O)c2cccc(-c3cc[nH]n3)c2)C1 (configuration not stated)	3.4	920	
O=C(Nc1ccc(Cl)cc1)C1CCCN(C(=O)c2cccc(-n3ccnc3)c2)C1 (configuration not stated)		5200	
